Peptide text beside a SMILES is read from it.
Key:
[1] = molecular target: T1, Gastrin/cholecystokinin type B receptor (Homo sapiens, UniProt P32239); assay: Displacement of [125I]CCK from gastrin receptor isolated from human tumor tissues
T1 sequence (P32239 whole entry): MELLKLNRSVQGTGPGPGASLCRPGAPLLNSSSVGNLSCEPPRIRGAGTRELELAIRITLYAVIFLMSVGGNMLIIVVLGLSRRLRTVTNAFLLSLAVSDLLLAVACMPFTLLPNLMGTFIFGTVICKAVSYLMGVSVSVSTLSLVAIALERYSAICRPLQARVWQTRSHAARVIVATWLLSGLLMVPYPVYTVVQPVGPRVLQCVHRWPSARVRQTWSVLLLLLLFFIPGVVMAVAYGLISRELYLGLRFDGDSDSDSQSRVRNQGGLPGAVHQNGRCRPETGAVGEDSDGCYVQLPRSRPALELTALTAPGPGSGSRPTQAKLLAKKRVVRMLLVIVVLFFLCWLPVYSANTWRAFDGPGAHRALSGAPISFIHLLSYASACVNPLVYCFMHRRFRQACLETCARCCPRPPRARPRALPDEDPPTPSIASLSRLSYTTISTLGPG
Procedure, shortened: (§1)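 Surgically resected human tumor tissues expressing CCK-1 or gastrin receptors; 125I-CCK incubation medium with increasing amounts of competitor added to generate competitive inhibition curves.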

[2] = molecular target: T2, Cholecystokinin receptor type A (Homo sapiens, UniProt P32238); assay: Displacement of [125I]CCK from CCK1 receptor isolated from human tumor tissues; procedure, shortened: as §1
T2 sequence (P32238 whole entry): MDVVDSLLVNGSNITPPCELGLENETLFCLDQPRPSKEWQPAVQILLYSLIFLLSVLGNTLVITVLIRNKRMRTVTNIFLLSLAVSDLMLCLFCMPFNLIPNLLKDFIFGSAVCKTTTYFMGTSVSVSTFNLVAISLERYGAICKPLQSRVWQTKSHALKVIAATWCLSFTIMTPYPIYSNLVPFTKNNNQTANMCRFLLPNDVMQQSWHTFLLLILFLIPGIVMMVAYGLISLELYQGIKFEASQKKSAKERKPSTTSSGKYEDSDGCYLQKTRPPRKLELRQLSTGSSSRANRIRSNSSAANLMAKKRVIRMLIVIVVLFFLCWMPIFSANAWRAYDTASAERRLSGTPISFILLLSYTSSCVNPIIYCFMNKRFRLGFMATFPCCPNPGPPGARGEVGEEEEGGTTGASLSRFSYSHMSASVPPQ

[3] = molecular target: T3, Gastrin/cholecystokinin type B receptor (Rattus norvegicus, UniProt P30553); assay: Agonist activity at gastrin receptor in rat AR4-2J cells assessed as intracellular calcium mobilization by fluorescence assay; type: functional, cell-based
T3 sequence (P30553 whole entry): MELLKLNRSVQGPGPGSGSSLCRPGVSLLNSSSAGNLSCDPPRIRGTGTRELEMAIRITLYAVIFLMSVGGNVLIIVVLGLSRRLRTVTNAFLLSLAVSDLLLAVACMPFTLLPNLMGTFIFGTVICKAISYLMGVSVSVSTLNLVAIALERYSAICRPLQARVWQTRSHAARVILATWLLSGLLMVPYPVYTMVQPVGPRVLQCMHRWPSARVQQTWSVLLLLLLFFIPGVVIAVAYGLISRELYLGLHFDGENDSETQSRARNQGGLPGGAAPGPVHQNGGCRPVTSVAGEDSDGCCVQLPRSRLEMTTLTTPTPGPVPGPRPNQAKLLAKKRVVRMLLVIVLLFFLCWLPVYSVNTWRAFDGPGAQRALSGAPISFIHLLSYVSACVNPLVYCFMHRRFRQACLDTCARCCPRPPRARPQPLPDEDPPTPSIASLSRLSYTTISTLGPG
Procedure, shortened: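 AR4-2J cells seeded 50 000/well, cultured 1 day at 37 C, 5% CO2, then loaded with Ca dye in HBSS/20 mM HEPES with 2.5 mM probenecid for 1 h at 37 C. Peptides added as 1:3 serial dilutions in HBSS/HEPES/0.1% BSA/0.05% pluronic acid, diluted 1:6 on addition. Fluorescence (ex 485/em 525 nm) read 4 min at room temperature; Fmax with ionomycin; EC50 from four-parameter fit.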

IC50 [1] | IC50 [2] | SMILES | EC50 [3]
0.6 nM | > 700 nM | CSCC[C@H](NC(=O)[C@H](Cc1c[nH]c2ccccc12)NC(=O)CNC(=O)[C@H](Cc1ccc(O)cc1)NC(=O)[C@H](C)NC(=O)[C@@H](CO)NC(=O)[C@@H](CO)NC(=O)[C@@H](CO)NC(=O)CN1CCN(CC(=O)O)CCN(CC(=O)O)CCN(CC(=O)O)CC1)C(=O)N[C@@H](CC(=O)O)C(=O)N[C@@H](Cc1ccccc1)C(N)=O | –
0.8 nM | > 700 nM | CSCC[C@H](NC(=O)[C@H](Cc1c[nH]c2ccccc12)NC(=O)CNC(=O)[C@H](Cc1ccc(O)cc1)NC(=O)[C@H](C)NC(=O)[C@@H](CCC(N)=O)NC(=O)[C@@H](CCC(N)=O)NC(=O)CN1CCN(CC(=O)O)CCN(CC(=O)O)CCN(CC(=O)O)CC1)C(=O)N[C@@H](CC(=O)O)C(=O)N[C@@H](Cc1ccccc1)C(N)=O | –
1.6 nM | > 700 nM | CCCC[C@H](NC(=O)[C@H](Cc1c[nH]c2ccccc12)NC(=O)CNC(=O)[C@H](Cc1ccc(O)cc1)NC(=O)[C@H](C)NC(=O)[C@@H](CCC(N)=O)NC(=O)[C@@H](CCC(N)=O)NC(=O)[C@@H](CCC(N)=O)NC(=O)CN1CCN(CC(=O)O)CCN(CC(=O)O)CCN(CC(=O)O)CC1)C(=O)N[C@@H](CC(=O)O)C(=O)N[C@@H](Cc1ccccc1)C(N)=O | –
2.4 nM | > 700 nM | CSCC[C@H](NC(=O)[C@H](Cc1c[nH]c2ccccc12)NC(=O)CNC(=O)[C@H](Cc1ccc(O)cc1)NC(=O)[C@H](C)NC(=O)[C@@H](CCC(N)=O)NC(=O)[C@@H](CCC(N)=O)NC(=O)[C@@H](CCC(N)=O)NC(=O)[C@@H](CCC(N)=O)NC(=O)CN1CCN(CC(=O)O)CCN(CC(=O)O)CCN(CC(=O)O)CC1)C(=O)N[C@@H](CC(=O)O)C(=O)N[C@@H](Cc1ccccc1)C(N)=O | –

Continued, molecule first:

SMILES | IC50 [1] | IC50 [2] | EC50 [3]
CSCC[C@H](NC(=O)[C@H](Cc1c[nH]c2ccccc12)NC(=O)CNC(=O)[C@H](Cc1ccc(O)cc1)NC(=O)[C@H](C)NC(=O)[C@H](CCC(=O)O)NC(=O)[C@H](CCC(=O)O)NC(=O)[C@H](CCC(=O)O)NC(=O)[C@H](CCC(=O)O)NC(=O)[C@H](CCC(=O)O)NC(=O)[C@H](CCC(=O)O)NC(=O)CN1CCN(CC(=O)O)CCN(CC(=O)O)CCN(CC(=O)O)CC1)C(=O)N[C@@H](CC(=O)O)C(=O)N[C@@H](Cc1ccccc1)C(N)=O | 0.7 nM | > 700 nM | –
CSCC[C@H](NC(=O)[C@H](Cc1c[nH]c2ccccc12)NC(=O)CNC(=O)[C@H](Cc1ccc(O)cc1)NC(=O)[C@H](C)NC(=O)[C@@H](CO)NC(=O)[C@@H](CO)NC(=O)CN1CCN(CC(=O)O)CCN(CC(=O)O)CCN(CC(=O)O)CC1)C(=O)N[C@@H](CC(=O)O)C(=O)N[C@@H](Cc1ccccc1)C(N)=O | 0.9 nM | > 700 nM | –
CSCC[C@H](NC(=O)[C@H](Cc1c[nH]c2ccccc12)NC(=O)CNC(=O)[C@H](Cc1ccc(O)cc1)NC(=O)[C@H](C)NC(=O)[C@@H](CCC(N)=O)NC(=O)[C@@H](CCC(N)=O)NC(=O)[C@@H](CCC(N)=O)NC(=O)CN1CCN(CC(=O)O)CCN(CC(=O)O)CCN(CC(=O)O)CC1)C(=O)N[C@@H](CC(=O)O)C(=O)N[C@@H](Cc1ccccc1)C(N)=O (HELM PEPTIDE1{[O=C(O)CN1CCN(CC(=O)O)CCN(CC(=O)[*:2])CCN(CC(=O)O)CC1].[dQ].[dQ].[dQ].A.Y.G.W.M.D.F.[am]}$$$$V2.0) | 3.6 nM | > 700 nM | 0.27 nM
CSCC[C@H](NC(=O)[C@H](Cc1c[nH]c2ccccc12)NC(=O)CNC(=O)[C@H](Cc1ccc(O)cc1)NC(=O)[C@H](C)NC(=O)[C@@H](CCC(N)=O)NC(=O)[C@@H](CCC(N)=O)NC(=O)[C@@H](CCC(N)=O)NC(=O)[C@@H](CCC(N)=O)NC(=O)[C@@H](CCC(N)=O)NC(=O)[C@@H](CCC(N)=O)NC(=O)CN1CCN(CC(=O)O)CCN(CC(=O)O)CCN(CC(=O)O)CC1)C(=O)N[C@@H](CC(=O)O)C(=O)N[C@@H](Cc1ccccc1)C(N)=O (HELM PEPTIDE1{[O=C(O)CN1CCN(CC(=O)O)CCN(CC(=O)[*:2])CCN(CC(=O)O)CC1].[dQ].[dQ].[dQ].[dQ].[dQ].[dQ].A.Y.G.W.M.D.F.[am]}$$$$V2.0) | 2.4 nM | > 700 nM | 0.41 nM

Reference: ChEMBL document CHEMBL1806401, “Highly improved metabolic stability and pharmacokinetics of indium-111-DOTA-gastrin conjugates for targeting of the gastrin receptor” (J Med Chem, 2011)
